Test results from ChEMBL document CHEMBL1122685, “Identification of an acridine photoaffinity probe for trypanocidal action” (1984).

Assays:
Format in all cases: functional
[1] = test system: Trypanosoma brucei; assay: Compound is evaluated for trypanocidal activity against Trypanosoma brucei, by exposing the parasites directly to compound prior to injection to mice at 10 E-5 M concentration in dark conditions
Procedure, shortened: (§1)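 T. brucei EATRO 110 was separated from blood on DEAE-cellulose and washed in Tris-saline-glucose (TSG). Parasites at 5×10^6/mL in TSG were gently rotated 10 min with drug at the final concentration, kept dark under a red safelight until injection. Swiss mice, five per group, received 5×10^5 parasites ip in 0.1 mL. Read-out was mean days survival ±SD over 30 days, against untreated-parasite controls.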

[2] = test system: Trypanosoma brucei; assay: Compound is evaluated for trypanocidal activity against Trypanosoma brucei, by exposing the parasites directly to compound prior to injection to mice at 10 E-4 M concentration in presence of light
Procedure, shortened: (§2)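 DEAE-purified T. brucei EATRO 110 at 5×10^6/mL in TSG was mixed with drug at the final concentration by gentle rotation for 10 min. Samples were light-activated for 10 min under a 30W fluorescent lamp 4 cm above. 5×10^5 treated parasites in 0.1 mL were injected ip into Swiss mice, five per group. Survival was scored daily for 30 days and reported as mean days ±SD, with untreated controls.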

[3] = test system: Trypanosoma brucei; assay: Compound is evaluated for trypanocidal activity against Trypanosoma brucei, by exposing the parasites directly to compound prior to injection to mice at 10 E-5 M concentration (pre) in presence of light
Procedure, shortened: (§3)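 Compound was irradiated 1 h before contact with T. brucei EATRO 110 (5×10^6/mL in TSG, final drug concentration). After 10 min gentle rotation, the mixture was irradiated again for 10 min under a 30W fluorescent lamp at 4 cm. 5×10^5 parasites in 0.1 mL were given ip to five Swiss mice per group. Read-out was mean days survival ±SD over 30 days, with untreated controls.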

[4] = test system: Trypanosoma brucei; assay: Compound is evaluated for trypanocidal activity against Trypanosoma brucei, by exposing the parasites directly to compound prior to injection to mice at 10 E-6 M concentration in dark conditions; procedure, shortened: as §1
[5] = test system: Trypanosoma brucei; assay: Compound is evaluated for trypanocidal activity against Trypanosoma brucei, by exposing the parasites directly to compound prior to injection to mice at 10 E-5 M concentration (pre) in dark conditions
Procedure, shortened: (§4)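 Drug was preirradiated 1 h with visible light, then added at the final concentration to T. brucei EATRO 110 (5×10^6/mL in TSG) and rotated 10 min. The parasites were then kept dark with a red safelight. Swiss mice, five per group, were injected ip with 0.1 mL holding 5×10^5 parasites. Mean days survival ±SD was scored over 30 days against untreated-parasite controls.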

[6] = test system: Trypanosoma brucei; assay: Compound is evaluated for trypanocidal activity against Trypanosoma brucei, by exposing the parasites directly to compound prior to injection to mice at 10 E-6 M concentration in presence of light; procedure, shortened: as §2
[7] = test system: Trypanosoma brucei; assay: Compound is evaluated for trypanocidal activity against Trypanosoma brucei, by exposing the parasites directly to compound prior to injection to mice at 10 E-4 M concentration in dark conditions; procedure, shortened: as §1
[8] = test system: Trypanosoma brucei; assay: Compound is evaluated for trypanocidal activity against Trypanosoma brucei, by exposing the parasites directly to compound prior to injection to mice at 10 E-5 M concentration in presence of light; procedure, shortened: as §2
[9] = test system: Trypanosoma brucei; assay: Trypanocidal activity against Trypanosoma brucei, exposure of parasites to compound prior to injection into mice at 10 e-6 M concentration in dark conditions; procedure, shortened: as §1
[10] = test system: Trypanosoma brucei; assay: Compound is evaluated for trypanocidal activity against Trypanosoma brucei, by exposing the parasites directly to compound prior to injection to mice at 10 e-7 M concentration in dark; procedure, shortened: as §1
[11] = test system: Trypanosoma brucei; assay: Trypanocidal activity against Trypanosoma brucei, exposure of parasites to compound prior to injection into mice at 10 e-5 M concentration in dark conditions; procedure, shortened: as §1
[12] = test system: Trypanosoma brucei; assay: Compound is evaluated for trypanocidal activity against Trypanosoma brucei, by exposing the parasites directly to compound prior to injection to mice at 10 E-6 M concentration (pre) in dark conditions; procedure, shortened: as §4
[13] = test system: Trypanosoma brucei; assay: Compound is evaluated for trypanocidal activity against Trypanosoma brucei, by exposing the parasites directly to compound prior to injection to mice at 10 E-6 M concentration (pre) in presence of light.; procedure, shortened: as §3
[14] = test system: Trypanosoma brucei; assay: Compound is evaluated for trypanocidal activity against Trypanosoma brucei, by exposing the parasites directly to compound prior to injection to mice at 10 E-7 M concentration in presence of light; procedure, shortened: as §2
[15] = test system: Trypanosoma brucei; assay: Compound is evaluated for trypanocidal activity against Trypanosoma brucei, by exposing the parasites directly to compound prior to injection to mice at 10 E-7 M concentration in dark conditions; procedure, shortened: as §1
[16] = test system: Trypanosoma brucei; assay: Compound is evaluated for trypanocidal activity against Trypanosoma brucei, by exposing the parasites directly to compound prior to injection to mice at 10 E-5 M concentration in presence of lightin; procedure, shortened: as §2

SMILES | Activity [1] | Activity [2] | Activity [3] | Activity [4] | Activity [5] | Activity [6] | Activity [7] | Activity [8] | Activity [9] | Activity [10] | Activity [11] | Activity [12] | Activity [13] | Activity [14] | Activity [15] | Activity [16]
Nc1ccc2cc3ccccc3nc2c1 | 6.6 | 30 | 30 | 4.9 | 6.7 | 5.7 | 6.9 | 30 | – | – | – | – | – | – | – | –
N=C(N)c1ccc(/N=N/Nc2ccc(C(=N)N)cc2)cc1 [DIMINAZENE] | – | – | – | – | – | – | – | – | 10.8 | 5 | 19.2 | – | – | – | – | –
Nc1ccc2cc3ccc(N)cc3nc2c1 [PROFLAVINE] | 12 | 30 | – | 5.5 | – | 30 | 30 | – | – | – | – | 7.2 | 20.6 | 8.1 | 6.3 | 30
